Reference: the array DNA melting data of Ke et al. (doi:10.1101/2024.01.08.574731)

Columns and labels:
[1] = folding enthalpy; higher = less favourable; fluorescence melt of hairpins on a sequencing array, two-state fit; settings: sodium 0.088 M
Outline: (§1)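 Folding enthalpy and melting temperature come from bootstrapped two-state fits to Cy3 fluorescence of library hairpins carrying annealed Cy3 and quencher oligos on a sequenced MiSeq flow cell. Imaging was done in 50 mM Na-HEPES pH 8.0, 25 mM NaCl, stepping by 2.5 °C up to 60 °C, and signals were normalised to pre-quench Cy3 and to control constructs. Results of four replicates were combined by inverse variance, and fitted temperatures were raised by 9.35 °C to match UV melts.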

[2] = melting temperature; fluorescence melt of hairpins on a sequencing array, two-state fit, raised by 9.35 °C to match UV melts; settings: sodium 0.088 M
Outline: as §1

| Sequence | folding enthalpy [1] | Tm [2] |
| --- | --- | --- |
| GATCTACGTTAGATC ((((((...)))))) | -24.8 kcal/mol | 38.3 °C |
| GATCTACTACTAGATC ((((((....)))))) | -31.4 kcal/mol | 37.5 °C |
| GATCTACTAGTAGATC ((((((....)))))) | -46.8 kcal/mol | 51.7 °C |
| GATCTACTCCTAGATC ((((((....)))))) | -33 kcal/mol | 39.5 °C |
| GATCTAGACTAGATC ((((((...)))))) | -36.6 kcal/mol | 40.8 °C |
| GATCTAGATCTAGATC ((((((....)))))) | -37.3 kcal/mol | 47.5 °C |
| GATCTAGATTTAGATC ((((((....)))))) | -28.4 kcal/mol | 38.4 °C |
| GATCTAGCATAGATC ((((((...)))))) | -36.5 kcal/mol | 50.8 °C |
| GATCTAGCTTTAGATC ((((((....)))))) | -26.7 kcal/mol | 38.8 °C |
| GATCTAGGAAACTAGATC (((((((....))))))) | -43.1 kcal/mol | 51.9 °C |
| GATCTAGGAAACTGGATC ((((.((....)).)))) | -34 kcal/mol | 41.8 °C |
| GATCTAGGCTAGATC ((((((...)))))) | -55.2 kcal/mol | 45.5 °C |
| GATCTAGGTTTAGATC ((((((....)))))) | -28.5 kcal/mol | 41.1 °C |
| GATCTAGTCGTAGATC ((((((....)))))) | -27.9 kcal/mol | 44.3 °C |
| GATCTAGTCTTAGATC ((((((....)))))) | -39.3 kcal/mol | 45 °C |
| GATCTAGTGCTAGATC ((((((....)))))) | -31.1 kcal/mol | 44.3 °C |
| GATCTAGTGTAGATC ((((((...)))))) | -26.4 kcal/mol | 38.5 °C |
| GATCTAGTTTAGATC ((((((...)))))) | -30.3 kcal/mol | 40.7 °C |
| GATCTATAAGTAGATC ((((((....)))))) | -35.6 kcal/mol | 41.6 °C |
| GATCTATAATTAGATC ((((((....)))))) | -25.5 kcal/mol | 39.9 °C |
| GATCTATATGTAGATC ((((((....)))))) | -35.4 kcal/mol | 45.5 °C |
| GATCTATCACTAGATC ((((((....)))))) | -31.9 kcal/mol | 38.6 °C |
| GATCTATCAGTAGATC ((((((....)))))) | -32.5 kcal/mol | 40.4 °C |
| GATCTATGAATAGATC ((((((....)))))) | -32.6 kcal/mol | 43.2 °C |

| Sequence | folding enthalpy [1] | Tm [2] |
| --- | --- | --- |
| GATCTATGCGTAGATC ((((((....)))))) | -41.5 kcal/mol | 48.2 °C |
| GATCTATGCTAGATC ((((((...)))))) | -23.4 kcal/mol | 40.4 °C |
| GATCTATGGTAGATC ((((((...)))))) | -28.9 kcal/mol | 36.9 °C |
| GATCTATGTGTAGATC ((((((....)))))) | -49.8 kcal/mol | 48 °C |
| GATCTATTAGTAGATC ((((((....)))))) | -33.8 kcal/mol | 44.4 °C |
| GATCTATTATAGATC ((((((...)))))) | -33.4 kcal/mol | 41.9 °C |
| GATCTATTCATAGATC ((((((....)))))) | -35.8 kcal/mol | 49.9 °C |
| GATCTATTCCTAGATC ((((((....)))))) | -29.9 kcal/mol | 40.4 °C |
| GATCTATTGGTAGATC ((((((....)))))) | -30.4 kcal/mol | 44.2 °C |
| GATCTATTGTTAGATC ((((((....)))))) | -35.9 kcal/mol | 42.5 °C |
| GATCTATTTTAGATC ((((((...)))))) | -32.7 kcal/mol | 41.7 °C |
| GATCTCAAAGAGATC ((((((...)))))) | -37.6 kcal/mol | 55.2 °C |
| GATCTCAACAGAGATC ((((((....)))))) | -44.3 kcal/mol | 54.9 °C |
| GATCTCAATAGAGATC ((((((....)))))) | -38.5 kcal/mol | 53.3 °C |
| GATCTCAATCGAGATC ((((((....)))))) | -43.7 kcal/mol | 52.2 °C |
| GATCTCAATTGAGATC ((((((....)))))) | -38 kcal/mol | 53.1 °C |
| GATCTCACAGGAGATC ((((((....)))))) | -34 kcal/mol | 51.7 °C |
| GATCTCACCGAGATC ((((((...)))))) | -36.5 kcal/mol | 55.2 °C |
| GATCTCACGAGAGATC ((((((....)))))) | -39.5 kcal/mol | 52.3 °C |
| GATCTCACGCGAGATC ((((((....)))))) | -41.7 kcal/mol | 52.7 °C |
| GATCTCAGGTGAGATC ((((((....)))))) | -32.2 kcal/mol | 53.6 °C |
| GATCTCATACGAGATC ((((((....)))))) | -37.8 kcal/mol | 52.6 °C |
| GATCTCCAACGAGATC ((((((....)))))) | -39.3 kcal/mol | 49.8 °C |
| GATCTCCACTGAGATC ((((((....)))))) | -40.7 kcal/mol | 51.7 °C |

| Sequence | folding enthalpy [1] | Tm [2] |
| --- | --- | --- |
| GATCTCCAGCGAGATC ((((((....)))))) | -30.6 kcal/mol | 50 °C |
| GATCTCCCACGAGATC ((((((....)))))) | -40.3 kcal/mol | 50.5 °C |
| GATCTCCCGAAAGGGATC (((..(((....)))))) | -9.21 kcal/mol | 29.6 °C |
| GATCTCCCGCGAGATC ((((((....)))))) | -32.3 kcal/mol | 52.7 °C |
| GATCTCCCGTGAGATC ((((((....)))))) | -35.4 kcal/mol | 52.5 °C |
| GATCTCCGAAAGGATATC (((.(((....))).))) | -31.9 kcal/mol | 39.3 °C |
| GATCTCCGAGGAGATC ((((((....)))))) | -37.8 kcal/mol | 60.4 °C |
| GATCTCCGCTGAGATC ((((((....)))))) | -32.5 kcal/mol | 53.1 °C |
| GATCTCCGGTGAGATC ((((((....)))))) | -35.5 kcal/mol | 52 °C |
| GATCTCCTGGAGATC ((((((...)))))) | -37.3 kcal/mol | 53.2 °C |
| GATCTCCTTGAGATC ((((((...)))))) | -40.6 kcal/mol | 54.4 °C |
| GATCTCGACAGAGATC ((((((....)))))) | -41.9 kcal/mol | 66.8 °C |
| GATCTCGAGGGAGATC ((((((....)))))) | -19.9 kcal/mol | 51.7 °C |
| GATCTCGCACGAGATC ((((((....)))))) | -44.6 kcal/mol | 61 °C |
| GATCTCGCCGAGATC ((((((...)))))) | -37 kcal/mol | 55.2 °C |
| GATCTCGCGAAAGCGATC (((..(((....)))))) | -5.91 kcal/mol | 28.1 °C |
| GATCTCGGCGAGATC ((((((...)))))) | -35.8 kcal/mol | 59.6 °C |
| GATCTCGGGCGAGATC ((((((....)))))) | -30.4 kcal/mol | 55.2 °C |
| GATCTCTAAAGAGATC ((((((....)))))) | -33.4 kcal/mol | 51.4 °C |
| GATCTCTACTGAGATC ((((((....)))))) | -41.6 kcal/mol | 53.2 °C |
| GATCTCTAGCGAGATC ((((((....)))))) | -23.1 kcal/mol | 49.9 °C |
| GATCTCTATTGAGATC ((((((....)))))) | -39.1 kcal/mol | 53 °C |
| GATCTCTCCTGAGATC ((((((....)))))) | -39.3 kcal/mol | 55 °C |
| GATCTCTCTCGAGATC ((((((....)))))) | -37.2 kcal/mol | 52 °C |
